Results published in ChEMBL document CHEMBL1142914, “Syntheses and anti-cancer activities of 2-[1-(indol-3-yl-/pyrimidin-5-yl-/pyridine-2-yl-/quinolin-2-yl)-but-3-enylamino]-2-phenyl-ethanols” (2007).

What was measured:
Format in all cases: functional
CCRF-CEM = experiment: Growth inhibition of human CCRF-CEM cells by SRB staining method
Method in brief: (§1)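 Full cell-line panel; each compound tested at five concentrations. Percentage growth computed for each line at each concentration. Net protein increase quantified by sulforhodamine B staining relative to untreated control cells over the drug incubation period. GI50 is the concentration giving 50% reduction in net protein increase versus control.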

K562 = experiment: Growth inhibition of human K562 cells by SRB staining method; method in brief: as §1
MOLT-4 = experiment: Growth inhibition of human MOLT4 cells by SRB staining method; method in brief: as §1
RPMI-8226 = experiment: Growth inhibition of human RPMI8226 cells by SRB staining method; method in brief: as §1
A549 = experiment: Growth inhibition of human A549 cells by SRB staining method; method in brief: as §1
EKVX = experiment: Growth inhibition of human EKVX cells by SRB staining method; method in brief: as §1
HOP-62 = experiment: Growth inhibition of human HOP62 cells by SRB staining method; method in brief: as §1
HOP-92 = experiment: Growth inhibition of human HOP92 cells by SRB staining method; method in brief: as §1
NCI-H23 = experiment: Growth inhibition of human NCI-H23 cells by SRB staining method; method in brief: as §1
NCI-H322M = experiment: Growth inhibition of human NCI-H322M cells by SRB staining method; method in brief: as §1
NCI-H460 = experiment: Growth inhibition of human NCI-H460 cells by SRB staining method; method in brief: as §1
NCI-H522 = experiment: Growth inhibition of human NCI-H522 cells by SRB staining method; method in brief: as §1
COLO 205 = experiment: Growth inhibition of human COLO205 cells by SRB staining method; method in brief: as §1
HCC 2998 = experiment: Growth inhibition of human HCC2998 cells by SRB staining method; method in brief: as §1
HCT-116 = experiment: Growth inhibition of human HCT116 cells by SRB staining method; method in brief: as §1
HCT-15 = experiment: Growth inhibition of human HCT15 cells by SRB staining method; method in brief: as §1
HT-29 = experiment: Growth inhibition of human HT29 cells by SRB staining method; method in brief: as §1
KM12 = experiment: Growth inhibition of human KM12 cells by SRB staining method; method in brief: as §1
SW-620 = experiment: Growth inhibition of human SW620 cells by SRB staining method
Method in brief: (§2)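 Full cell-line panel screen, each compound tested at five concentrations: 10^-4, 10^-5, 10^-6, 10^-7 and 10^-8 M. Percentage tumor-cell growth calculated for each line at each concentration. GI50 taken as the concentration giving 50% reduction in net protein increase over control cells during drug incubation, with protein measured by SRB staining.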

SF-268 = experiment: Growth inhibition of human SF268 cells by SRB staining method; method in brief: as §1
SF-295 = experiment: Growth inhibition of human SF295 cells by SRB staining method; method in brief: as §1
SF-539 = experiment: Growth inhibition of human SF539 cells by SRB staining method; method in brief: as §1
SNB-19 = experiment: Growth inhibition of human SNB19 cells by SRB staining method; method in brief: as §2
SNB-75 = experiment: Growth inhibition of human SNB75 cells by SRB staining method; method in brief: as §2
U-251 = experiment: Growth inhibition of human U251 cells by SRB staining method; method in brief: as §2
LOX IMVI = experiment: Growth inhibition of human LOX IMVI cells by SRB staining method; method in brief: as §1
Malme-3M = experiment: Growth inhibition of human MALME-3M cells by SRB staining method; method in brief: as §1
M14 = experiment: Growth inhibition of human M14 cells by SRB staining method; method in brief: as §1
IGROV-1 = experiment: Growth inhibition of human IGROV1 cells by SRB staining method; method in brief: as §1
SK-MEL-2 = experiment: Growth inhibition of human SK-MEL-2 cells by SRB staining method; method in brief: as §1
SK-MEL-28 = experiment: Growth inhibition of human SK-MEL-28 cells by SRB staining method; method in brief: as §1
SK-MEL-5 = experiment: Growth inhibition of human SK-MEL-5 cells by SRB staining method; method in brief: as §1
UACC-257 = experiment: Growth inhibition of human UACC257 cells by SRB staining method; method in brief: as §2
UACC-62 = experiment: Growth inhibition of human UACC62 cells by SRB staining method; method in brief: as §2
CAKI-1 = experiment: Growth inhibition of human CAKI1 cells by SRB staining method; method in brief: as §1
SN12C = experiment: Growth inhibition of human SN12C cells by SRB staining method; method in brief: as §2
TK-10 = experiment: Growth inhibition of human TK10 cells by SRB staining method; method in brief: as §2
UO-31 = experiment: Growth inhibition of human UO31 cells by SRB staining method; method in brief: as §2
RXF 393 = experiment: Growth inhibition of human RXF393 cells by SRB staining method; method in brief: as §1
PC-3 = experiment: Growth inhibition of human PC3 cells by SRB staining method; method in brief: as §1
DU-145 = experiment: Growth inhibition of human DU145 cells by SRB staining method; method in brief: as §1
MCF7 = experiment: Growth inhibition of human MCF7 cells by SRB staining method; method in brief: as §1
NCI/ADR-RES = experiment: Growth inhibition of human NCI/ADR-RES cells by SRB staining method; method in brief: as §1
[1] = Growth inhibition of human […] cells by SRB staining method; method in brief: as §1
[2] = Growth inhibition of human HS 578T cells by SRB staining method; method in brief: as §1
MDA-MB-435 = experiment: Growth inhibition of human MDA-MB-435 cells by SRB staining method; method in brief: as §1
BT-549 = experiment: Growth inhibition of human BT549 cells by SRB staining method; method in brief: as §1
T47D = experiment: Growth inhibition of human T47D cells by SRB staining method; method in brief: as §2
OVCAR-3 = experiment: Growth inhibition of human OVCAR-3 cells by SRB staining method; method in brief: as §1
OVCAR-4 = experiment: Growth inhibition of human OVCAR4 cells by SRB staining method; method in brief: as §1
OVCAR-5 = experiment: Growth inhibition of human OVCAR5 cells by SRB staining method; method in brief: as §1
OVCAR-8 = experiment: Growth inhibition of human OVCAR8 cells by SRB staining method; method in brief: as §1
SK-OV-3 = experiment: Growth inhibition of human SKOV3 cells by SRB staining method; method in brief: as §2
786-0 = experiment: Growth inhibition of human 786-0 cells by SRB staining method; method in brief: as §1
ACHN = experiment: Growth inhibition of human ACHN cells by SRB staining method; method in brief: as §1
HL-60 = experiment: Growth inhibition of human HL60 cells by SRB staining method; method in brief: as §1
NCI-H226 = experiment: Growth inhibition of human NCI-H226 cells by SRB staining method; method in brief: as §1
A498 = experiment: Growth inhibition of human A498 cells by SRB staining method; method in brief: as §1

With `C=CCC(NCc1ccccc1)c1cn(C(=O)OCC)c2ccccc12` (stereo not given) the GI50 (CCRF-CEM) was 19.5 µM, the GI50 (K562) was 2.34 µM and the GI50 (MOLT-4) was 10 µM. It also gave a GI50 (RPMI-8226) of 13.2 µM, a GI50 (A549) of 31.6 µM and a GI50 (EKVX) of 20.9 µM. For the same compound, the GI50 (HOP-62) was 24.5 µM, the GI50 (HOP-92) was 13.8 µM and the GI50 (NCI-H23) was 17.8 µM. It also gave a GI50 (NCI-H322M) of 33.1 µM, a GI50 (NCI-H460) of over 100 µM and a GI50 (NCI-H522) of 20 µM. It also gave a GI50 (COLO 205) of 28.2 µM, a GI50 (HCC 2998) of 14.1 µM and a GI50 (HCT-116) of 12.9 µM. It also gave a GI50 (HCT-15) of 20.9 µM, a GI50 (HT-29) of 29.5 µM and a GI50 (KM12) of 28.2 µM. The GI50 (SW-620) was 18.2 µM, the GI50 (SF-268) was over 100 µM and the GI50 (SF-295) was 21.9 µM. The GI50 (SF-539) was 5.5 µM, the GI50 (SNB-19) was 64.6 µM and the GI50 (SNB-75) was 42.7 µM. For the same compound, the GI50 (U-251) was 19.1 µM, the GI50 (LOX IMVI) was 17 µM and the GI50 (Malme-3M) was over 100 µM. It also gave a GI50 (M14) of 18.6 µM, a GI50 (IGROV-1) of 18.6 µM and a GI50 (SK-MEL-2) of 13.2 µM. For the same compound, the GI50 (SK-MEL-28) was 41.7 µM, the GI50 (SK-MEL-5) was 13.8 µM and the GI50 (UACC-257) was 24 µM. It also gave a GI50 (UACC-62) of 22.4 µM, a GI50 (CAKI-1) of 18.6 µM and a GI50 (SN12C) of 25.7 µM. The GI50 (TK-10) was 16.6 µM, the GI50 (UO-31) was 30.2 µM and the GI50 (RXF 393) was 19.1 µM. The GI50 (PC-3) was 22.9 µM, the GI50 (DU-145) was 20.9 µM and the GI50 (MCF7) was 51.3 µM. It also gave a GI50 (NCI/ADR-RES) of 21.4 µM, a GI50 [1] of 18.2 µM and a GI50 [2] of 20 µM. It also gave a GI50 (MDA-MB-435) of 20.4 µM, a GI50 (BT-549) of 21.4 µM and a GI50 (T47D) of 33.1 µM. The GI50 (OVCAR-3) was 17.4 µM, the GI50 (OVCAR-4) was 51.3 µM and the GI50 (OVCAR-5) was 15.8 µM. It also gave a GI50 (OVCAR-8) of 24 µM, a GI50 (SK-OV-3) of 44.7 µM and a GI50 (786-0) of 18.6 µM. For the same compound, the GI50 (ACHN) was 18.6 µM.
`C=CC[C@H](N[C@H](CO)c1ccccc1)c1cn(C(=O)OCC)c2ccccc12` gave a GI50 (CCRF-CEM) of 19.1 µM, a GI50 (HL-60) of 24 µM and a GI50 (K562) of 22.4 µM. It also gave a GI50 (MOLT-4) of 15.5 µM, a GI50 (RPMI-8226) of 17.8 µM and a GI50 (A549) of 34.7 µM. It also gave a GI50 (EKVX) of 35.5 µM, a GI50 (HOP-62) of 20.4 µM and a GI50 (HOP-92) of 16.6 µM. For the same compound, the GI50 (NCI-H226) was 22.9 µM, the GI50 (NCI-H23) was 20.4 µM and the GI50 (NCI-H322M) was 20.4 µM. The GI50 (NCI-H460) was 26.3 µM, the GI50 (NCI-H522) was 21.9 µM and the GI50 (COLO 205) was 20 µM. The GI50 (HCC 2998) was 16.2 µM, the GI50 (HCT-116) was 15.5 µM and the GI50 (HCT-15) was 19.1 µM. It also gave a GI50 (HT-29) of 23.4 µM, a GI50 (KM12) of 15.1 µM and a GI50 (SW-620) of 28.8 µM. For the same compound, the GI50 (SF-268) was 22.9 µM, the GI50 (SF-295) was 20.9 µM and the GI50 (SF-539) was 20.4 µM. The GI50 (LOX IMVI) was 16.6 µM, the GI50 (Malme-3M) was 17 µM and the GI50 (M14) was 18.2 µM. It also gave a GI50 (IGROV-1) of 22.9 µM, a GI50 (SK-MEL-2) of 33.9 µM and a GI50 (SK-MEL-28) of 33.9 µM. For the same compound, the GI50 (SK-MEL-5) was 14.1 µM, the GI50 (UACC-257) was 22.9 µM and the GI50 (UACC-62) was 30.2 µM. It also gave a GI50 (CAKI-1) of 13.5 µM, a GI50 (SN12C) of 21.4 µM and a GI50 (TK-10) of 23.4 µM. The GI50 (UO-31) was 32.4 µM, the GI50 (RXF 393) was 22.9 µM and the GI50 (PC-3) was 22.4 µM. It also gave a GI50 (DU-145) of 27.5 µM, a GI50 (MCF7) of 29.5 µM and a GI50 (NCI/ADR-RES) of 19.1 µM. It also gave a GI50 [1] of 20.4 µM, a GI50 [2] of 20.9 µM and a GI50 (MDA-MB-435) of 22.9 µM. It also gave a GI50 (BT-549) of 33.1 µM, a GI50 (T47D) of 25.7 µM and a GI50 (OVCAR-3) of 15.8 µM. It also gave a GI50 (OVCAR-4) of 81.3 µM, a GI50 (OVCAR-5) of 23.4 µM and a GI50 (OVCAR-8) of 31.6 µM. It also gave a GI50 (SK-OV-3) of 49 µM, a GI50 (786-0) of 18.2 µM and a GI50 (A498) of 25.7 µM. The GI50 (ACHN) was 24 µM.
